≈ marks a conversion by molar mass, not a printed value.
Experiments:
[1] = test system: Mycobacterium tuberculosis; assay: Antimycobacterial activity against Mycobacterium tuberculosis H37Rv replicating form by alamar blue assay; assay type: functional
Method in brief: (§1)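 M. tuberculosis H37Rv (ATCC 27294) was tested, in replicating form by MABA and in nonreplicating form by LORA, following published procedures. The value is the MIC, reported as the average of three individual determinations.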

[2] = test system: Mycobacterium tuberculosis; assay: Antimycobacterial activity against non replicating persistent form of Mycobacterium tuberculosis H37Rv after 10 days by low oxygen recovery assay; assay type: functional; conditions: 240 h; method in brief: as §1
Vero = assay: Cytotoxicity against african green monkey Vero cells after 72 hrs; assay type: cell-based; conditions: Chlorocebus sabaeus
Candida albicans = assay: Antimicrobial activity against Candida albicans; assay type: functional
Escherichia coli = assay: Antimicrobial activity against Escherichia coli; assay type: functional
Staphylococcus aureus = assay: Antimicrobial activity against Staphylococcus aureus; assay type: functional
[3] = test system: Mycolicibacterium smegmatis; assay: Antimicrobial activity against Mycobacterium smegmatis; assay type: functional

## CCOC(=O)c1cc(COc2cc(C(F)(F)F)nc3c(C(F)(F)F)cccc23)on1
[1]
  MIC90: 0.9 µM (≈ 0.391 µg/mL)
[2]
  MIC90: 12.2 µM (≈ 5.3 µg/mL)

## CCOC(=O)c1cc(/C=C/c2ccc(C(F)(F)F)cc2)on1
[1]
  MIC90: 3.9 µM (≈ 1.21 µg/mL)
[2]
  MIC90: 6.8 µM (≈ 2.12 µg/mL)

## CCOC(=O)c1cc(/C=C/c2ccccc2C(F)(F)F)on1
[1]
  MIC90: 3.9 µM (≈ 1.21 µg/mL)
[2]
  MIC90: 12.1 µM (≈ 3.77 µg/mL)

## CCOC(=O)c1cc(/C=C/c2ccco2)on1
[1]
  MIC90: 7.9 µM (≈ 1.84 µg/mL)
Vero
  IC50: > 128 µM
[2]
  MIC90: 50.2 µM (≈ 11.7 µg/mL)

## CCOC(=O)c1cc(CCc2cc(O)cc(O)c2)on1
[1]
  MIC90: > 128 µM
[2]
  MIC90: > 128 µM

## CCOC(=O)c1cc(/C=C\c2cccc(OC)n2)on1
[1]
  MIC90: 27.5 µM (≈ 7.54 µg/mL)
[2]
  MIC90: 45.9 µM (≈ 12.6 µg/mL)

## CCOC(=O)c1cc(/C=C/c2c(Cl)ccc(C)c2F)on1
[1]
  MIC90: 3.5 µM (≈ 1.08 µg/mL)
Vero
  IC50: > 128 µM
[2]
  MIC90: 7 µM (≈ 2.17 µg/mL)

## CCOC(=O)c1cc(/C=C/c2ccccc2CC)on1
[1]
  MIC90: 0.98 µM (≈ 0.266 µg/mL)
Vero
  IC50: > 128 µM
[2]
  MIC90: 2 µM (≈ 0.543 µg/mL)

## CCCCOC(=O)c1cc(/C=C/c2ccc(OC)nc2)on1
[1]
  MIC90: 2 µM (≈ 0.605 µg/mL)
[2]
  MIC90: 6.7 µM (≈ 2.03 µg/mL)

## CCOC(=O)c1cc(/C=C/c2ccnc3ccccc23)on1
[1]
  MIC90: 0.2 µM (≈ 0.0589 µg/mL)
[2]
  MIC90: 2.6 µM (≈ 0.765 µg/mL)

## CCOC(=O)c1cc(/C=C/c2ccc(C)c3ccccc23)on1
[1]
  MIC90: 17.3 µM (≈ 5.32 µg/mL)
Vero
  IC50: > 128 µM
[2]
  MIC90: 3.6 µM (≈ 1.11 µg/mL)

## CCOC(=O)c1cc(/C=C/c2ccc(N3CCN(C)CC3)cc2)on1
[1]
  MIC90: 15.2 µM (≈ 5.19 µg/mL)
[2]
  MIC90: 37.4 µM (≈ 12.8 µg/mL)

## CCOC(=O)c1cc(/C=C/c2ccc(F)cc2F)on1
[1]
  MIC90: 5.3 µM (≈ 1.48 µg/mL)
Vero
  IC50: > 128 µM
[2]
  MIC90: 13.8 µM (≈ 3.85 µg/mL)

## CCOC(=O)c1cc(/C=C/c2cc(Cl)cc(Cl)c2)on1
[1]
  MIC90: 5.4 µM (≈ 1.69 µg/mL)
Vero
  IC50: > 128 µM
[2]
  MIC90: 5.9 µM (≈ 1.84 µg/mL)

## O=C(O)c1cc(/C=C/c2cccc(C(F)(F)F)c2)on1
[1]
  MIC90: > 128 µM
[2]
  MIC90: > 128 µM

## CCOC(=O)c1cc(/C=C/c2ccccc2)on1
[1]
  MIC90: 11.7 µM (≈ 2.85 µg/mL)
[2]
  MIC90: 18 µM (≈ 4.38 µg/mL)

## CCCCOC(=O)c1cc(/C=C/c2ccnc3ccc(OC)cc23)on1
[1]
  MIC90: 1.1 µM (≈ 0.388 µg/mL)
Vero
  IC50: > 128 µM
[2]
  MIC90: 1.8 µM (≈ 0.634 µg/mL)

## CCOC(=O)c1cc(/C=C/c2cc(OCc3ccccc3)cc(OCc3ccccc3)c2)on1
[1]
  MIC90: 6.3 µM (≈ 2.87 µg/mL)
Vero
  IC50: > 128 µM
[2]
  MIC90: 4.7 µM (≈ 2.14 µg/mL)

## CCOC(=O)c1cc(/C=C/c2ccsc2)on1
[1]
  MIC90: 1.6 µM (≈ 0.399 µg/mL)
Vero
  IC50: > 128 µM
[2]
  MIC90: 26.9 µM (≈ 6.71 µg/mL)

## O=C(O)c1cc(/C=C/c2cccc3ccccc23)on1
[1]
  MIC90: > 128 µM
[2]
  MIC90: > 128 µM

## CCCCCCCCOC(=O)c1cc(/C=C/c2c(Cl)cncc2Cl)on1
[1]
  MIC90: 10.9 µM (≈ 4.33 µg/mL)
Vero
  IC50: > 128 µM
[2]
  MIC90: 9.2 µM (≈ 3.66 µg/mL)

## CCCCCCC(C)OC(=O)c1cc(/C=C/c2c(Cl)cncc2Cl)on1 (stereo not given)
[1]
  MIC90: 8.3 µM (≈ 3.3 µg/mL)
Vero
  IC50: > 128 µM
[2]
  MIC90: 24.2 µM (≈ 9.61 µg/mL)

## CCOC(=O)c1cc(/C=C/c2cccc(OC)c2)on1
[1]
  MIC90: 3.7 µM (≈ 1.01 µg/mL)
Vero
  IC50: > 128 µM
[2]
  MIC90: 8.8 µM (≈ 2.4 µg/mL)

## CCOC(=O)c1cc(/C=C/c2cc(F)cc(F)c2)on1
[1]
  MIC90: 3.7 µM (≈ 1.03 µg/mL)
Vero
  IC50: > 128 µM
[2]
  MIC90: 8.9 µM (≈ 2.49 µg/mL)

## CCOC(=O)c1cc(/C=C/c2ccccc2SC)on1
[1]
  MIC90: 0.96 µM (≈ 0.278 µg/mL)
Vero
  IC50: > 128 µM
[2]
  MIC90: 7.8 µM (≈ 2.26 µg/mL)

## CCOC(=O)c1cc(/C=C/c2cccc(N)c2)on1
[1]
  MIC90: 7.5 µM (≈ 1.94 µg/mL)
Vero
  IC50: > 128 µM
[2]
  MIC90: 20.7 µM (≈ 5.35 µg/mL)

## CCOC(=O)c1cc(/C=C/c2cccc(C(C)C)c2)on1
[1]
  MIC90: 3.1 µM (≈ 0.885 µg/mL)
Vero
  IC50: > 128 µM
[2]
  MIC90: 8.3 µM (≈ 2.37 µg/mL)

## CCOC(=O)c1cc(/C=C/c2cc(OC)cc(OC)c2)on1
[1]
  MIC90: 2 µM (≈ 0.607 µg/mL)
Vero
  IC50: > 128 µM
[2]
  MIC90: 3.6 µM (≈ 1.09 µg/mL)

## CCOC(=O)c1cc(/C=C/c2ccc(OC)nc2)on1
[1]
  MIC90: 1.4 µM (≈ 0.384 µg/mL)
Vero
  IC50: > 128 µM
[2]
  MIC90: 86.6 µM (≈ 23.8 µg/mL)

## CCOC(=O)c1cc(/C=C/c2cccc(Cl)c2)on1
[1]
  MIC90: 2.3 µM (≈ 0.639 µg/mL)
Vero
  IC50: > 128 µM
[2]
  MIC90: 6.7 µM (≈ 1.86 µg/mL)

## CCOC(=O)c1cc(/C=C\c2cc(F)cc(F)c2)on1
[1]
  MIC90: 29.2 µM (≈ 8.15 µg/mL)
Vero
  IC50: > 128 µM
[2]
  MIC90: 12.3 µM (≈ 3.43 µg/mL)

## CCC(CC)OC(=O)c1cc(/C=C/c2c(Cl)cncc2Cl)on1
[1]
  MIC90: 7.9 µM (≈ 2.81 µg/mL)
Vero
  IC50: > 128 µM
[2]
  MIC90: 8.9 µM (≈ 3.16 µg/mL)

## CCOC(=O)c1cc(/C=C/c2cccc(C(F)(F)F)c2)on1
Candida albicans
  MIC: > 100 µM
[1]
  MIC90: 0.73 µM (≈ 0.227 µg/mL)
Escherichia coli
  MIC: > 100 µM
Vero
  IC50: > 128 µM
[2]
  MIC90: 21.1 µM (≈ 6.57 µg/mL)
Staphylococcus aureus
  MIC: > 100 µM
[3]
  MIC: > 100 µM

## CCOC(=O)c1cc(/C=C/c2cccc(C)c2)on1
[1]
  MIC90: 6.5 µM (≈ 1.67 µg/mL)
Vero
  IC50: > 128 µM
[2]
  MIC90: 7.4 µM (≈ 1.9 µg/mL)

## CCOC(=O)c1cc(/C=C/c2cccc3ccccc23)on1
[1]
  MIC90: 1.6 µM (≈ 0.469 µg/mL)
Vero
  IC50: > 128 µM
[2]
  MIC90: 4 µM (≈ 1.17 µg/mL)

## Clc1cncc(Cl)c1/C=C/c1ccno1
[1]
  MIC90: > 128 µM
[2]
  MIC90: > 128 µM

## CCOC(=O)c1cc(/C=C/c2c(Cl)cccc2Cl)on1
[1]
  MIC90: 2.5 µM (≈ 0.78 µg/mL)
[2]
  MIC90: 3.5 µM (≈ 1.09 µg/mL)

## CCOC(=O)c1cc(CCc2cccc(C(F)(F)F)c2)on1
[1]
  MIC90: 14.2 µM (≈ 4.45 µg/mL)
[2]
  MIC90: 15.6 µM (≈ 4.89 µg/mL)

## CCOC(=O)c1cc(/C=C/c2ccc(OC)cc2F)on1
[1]
  MIC90: 3.8 µM (≈ 1.11 µg/mL)
[2]
  MIC90: 10.7 µM (≈ 3.12 µg/mL)

## CCOC(=O)c1cc(/C=C/c2cccc(O)c2)on1
[1]
  MIC90: 7.8 µM (≈ 2.02 µg/mL)
Vero
  IC50: > 128 µM
[2]
  MIC90: 28.7 µM (≈ 7.44 µg/mL)

## O=C(OCCCC1CCCC1)c1cc(/C=C/c2c(Cl)cncc2Cl)on1
[1]
  MIC90: 7.3 µM (≈ 2.89 µg/mL)
[2]
  MIC90: 9.3 µM (≈ 3.68 µg/mL)

## CCOC(=O)c1cc(/C=C/c2cccc(OC)n2)on1
[1]
  MIC90: 3.8 µM (≈ 1.04 µg/mL)
[2]
  MIC90: 16 µM (≈ 4.39 µg/mL)

## CCOC(=O)c1cc(/C=C\c2cccc([N+](=O)[O-])c2)on1
[1]
  MIC90: 5.4 µM (≈ 1.56 µg/mL)
Vero
  IC50: > 128 µM
[2]
  MIC90: 10.9 µM (≈ 3.14 µg/mL)

## CCOC(=O)c1cc(/C=C/c2c(Cl)cncc2Cl)on1
Candida albicans
  MIC: > 100 µM
[1]
  MIC90: 0.59 µM (≈ 0.185 µg/mL)
Escherichia coli
  MIC: > 100 µM
Vero
  IC50: > 128 µM
[2]
  MIC90: 5.1 µM (≈ 1.6 µg/mL)
Staphylococcus aureus
  MIC: > 100 µM
[3]
  MIC: 94.4 µM (≈ 29.6 µg/mL)

## CCCCOC(=O)c1cc(/C=C/c2cccc(OC)c2)on1
[1]
  MIC90: 1.8 µM (≈ 0.542 µg/mL)
[2]
  MIC90: 7.6 µM (≈ 2.29 µg/mL)

## CCOC(=O)c1cc(/C=C/c2ccnc3ccc(OC)cc23)on1
[1]
  MIC90: 0.4 µM (≈ 0.13 µg/mL)
[2]
  MIC90: 1.1 µM (≈ 0.357 µg/mL)

## CCOC(=O)c1cc(/C=C/c2cccc([N+](=O)[O-])c2)on1
[1]
  MIC90: 1.2 µM (≈ 0.346 µg/mL)
Vero
  IC50: > 128 µM
[2]
  MIC90: 5.1 µM (≈ 1.47 µg/mL)

## CCOC(=O)c1cc(/C=C/c2ccncc2)on1
[1]
  MIC90: 15.5 µM (≈ 3.79 µg/mL)
Vero
  IC50: > 128 µM
[2]
  MIC90: 52.4 µM (≈ 12.8 µg/mL)

## NNC(=O)c1ccncc1 [ISONIAZID]
[1]
  MIC90: 0.84 µM (≈ 0.115 µg/mL)
Vero
  IC50: 128 µM
[2]
  MIC90: > 128 µM

## COc1c(N2C[C@@H]3CCCN[C@@H]3C2)c(F)cc2c(=O)c(C(=O)O)cn(C3CC3)c12 [MOXIFLOXACIN]
[1]
  MIC90: 0.46 µM (≈ 0.185 µg/mL)
[2]
  MIC90: > 128 µM

## CO[C@H]1/C=C/O[C@@]2(C)Oc3c(C)c(O)c4c(O)c(c(/C=N/N5CCN(C)CC5)c(O)c4c3C2=O)NC(=O)/C(C)=C\C=C\[C@H](C)[C@H](O)[C@@H](C)[C@@H](O)[C@@H](C)[C@H](OC(C)=O)[C@@H]1C [RIFAMPIN]
[1]
  MIC90: 0.1 µM (≈ 0.0823 µg/mL)
[2]
  MIC90: 1.9 µM (≈ 1.56 µg/mL)
